Activity calls are given as the source filed them. No cut-off for these calls is given here.
Key:
ASPC1 [1] = assay: Anticlonogenic activity against human Aspc-1 cells at 2 uM after 21 days by crystal violet staining based assay relative to control; format: functional; conditions: ASPC1, 504 h
Procedure, shortened: (§1)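 Anchorage-dependent colony formation: AsPC-1 cells seeded at 1000 cells/well in six-well plates and treated with compound. Colony formation is expressed as percent of vehicle treatment. Mean ± SD from at least three independent experiments, each in duplicate.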

[2] = molecular target: T1, Glutaminase liver isoform, mitochondrial (Homo sapiens, UniProt Q9UI32); assay: Inhibition of recombinant human His-tagged GAB (P56 to V602 residues) expressed in Escherichia coli C41(DE3)pLysS using glutamine as substrate preincubated for 10 mins followed by substrate addition measured after 60 mins by glutamate dehydrogenase coupled enzyme assay
T1 sequence (Q9UI32 whole entry): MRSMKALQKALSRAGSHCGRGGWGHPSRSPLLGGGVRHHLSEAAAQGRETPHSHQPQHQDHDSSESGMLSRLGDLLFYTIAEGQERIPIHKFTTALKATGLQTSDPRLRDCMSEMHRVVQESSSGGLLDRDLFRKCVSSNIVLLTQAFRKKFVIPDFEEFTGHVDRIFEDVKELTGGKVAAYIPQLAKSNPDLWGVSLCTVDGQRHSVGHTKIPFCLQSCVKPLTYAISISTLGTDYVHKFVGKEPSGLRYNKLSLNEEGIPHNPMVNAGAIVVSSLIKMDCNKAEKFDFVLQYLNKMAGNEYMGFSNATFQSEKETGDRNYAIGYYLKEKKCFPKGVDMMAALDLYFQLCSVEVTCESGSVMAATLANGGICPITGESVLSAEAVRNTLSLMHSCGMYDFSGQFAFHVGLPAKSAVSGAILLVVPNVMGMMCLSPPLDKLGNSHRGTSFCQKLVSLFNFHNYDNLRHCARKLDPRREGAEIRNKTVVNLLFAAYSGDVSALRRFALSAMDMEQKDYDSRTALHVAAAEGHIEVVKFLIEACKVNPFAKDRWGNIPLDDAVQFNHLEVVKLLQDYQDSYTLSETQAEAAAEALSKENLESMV

[3] = molecular target: T2, Glutaminase kidney isoform, mitochondrial (Homo sapiens, UniProt O94925); assay: Inhibition of recombinant human His-tagged KGA (L123 to L669 residues) expressed in Escherichia coli BL21(DE3)pLysS using glutamine substrate preincubated for 10 mins followed by substrate addition measured after 60 mins by glutamate dehydrogenase coupled enzyme assay
T2 sequence (O94925 whole entry): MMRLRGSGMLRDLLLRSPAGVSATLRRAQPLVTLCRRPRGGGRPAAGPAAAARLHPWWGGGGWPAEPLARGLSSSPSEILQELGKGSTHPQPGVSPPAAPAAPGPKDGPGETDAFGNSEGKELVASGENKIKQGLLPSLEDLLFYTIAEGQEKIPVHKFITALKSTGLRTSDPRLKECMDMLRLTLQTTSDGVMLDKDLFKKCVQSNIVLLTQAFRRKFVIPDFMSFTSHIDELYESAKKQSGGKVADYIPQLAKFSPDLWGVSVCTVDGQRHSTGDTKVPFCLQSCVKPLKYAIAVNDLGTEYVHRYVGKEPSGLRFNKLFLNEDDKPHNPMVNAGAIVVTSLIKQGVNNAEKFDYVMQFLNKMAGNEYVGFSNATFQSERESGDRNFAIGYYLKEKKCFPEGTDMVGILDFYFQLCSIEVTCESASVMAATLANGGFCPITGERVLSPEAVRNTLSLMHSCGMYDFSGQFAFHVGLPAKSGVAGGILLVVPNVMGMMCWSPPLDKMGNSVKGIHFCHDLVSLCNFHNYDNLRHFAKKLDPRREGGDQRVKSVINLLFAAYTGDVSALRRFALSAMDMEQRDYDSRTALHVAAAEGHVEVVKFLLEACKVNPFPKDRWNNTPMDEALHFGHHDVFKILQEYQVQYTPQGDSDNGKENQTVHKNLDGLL

[4] = molecular target: T2, Glutaminase kidney isoform, mitochondrial; assay: Inhibition of recombinant human MCF7 cells derived His-tagged GAC (L123 to S598 residues) expressed in Escherichia coli C41(DE3)pLysS using glutamine as substrate preincubated for 10 mins followed by substrate addition measured after 60 mins by glutamate dehydrogenase coupled enzyme assay
Procedure, shortened: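 Human GAC cloned from MCF7 cDNA into pET28a(+) as a His-tagged construct. Expressed in E. coli C41(DE3)pLysS in Terrific Broth with kanamycin, induced with 1 mM IPTG for 6 h at 25 °C. Purified on Ni2+ resin with 500 mM imidazole elution and exchanged into 50 mM NaH2PO4, 50 mM Tris-HCl pH 8.0, 2 mM DTT, 50% glycerol. Activity measured by two-step glutaminase assay.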

Homo sapiens [5] = species: Homo sapiens; assay: Selectivity index, ratio of IC50 for recombinant human His-tagged GAB (P56-V602 residues) expressed in Escherichia coli C41(DE3)pLysS to IC50 for recombinant human His-tagged KGA (L123 to L669 residues) expressed in Escherichia coli BL21(DE3)pLysS
ASPC1 [6] = assay: Anticlonogenic activity against human Aspc-1 cells at 10 uM after 21 days by crystal violet staining based assay relative to control; format: functional; conditions: ASPC1, 504 h; procedure, shortened: as §1
ASPC1 [7] = assay: Growth inhibition of human Aspc-1 cells after 72 hrs by MTS assay; format: functional, cell-based; conditions: ASPC1, 72 h
Procedure, shortened: (§2)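 Growth inhibition by MTS viability read-out. Cells seeded in 96-well plates at 4000/well (AsPC-1) or 8500/well (MDA-MB-231). Mean ± SD from at least three independent experiments, each in duplicate.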

MDA-MB-231 = assay: Growth inhibition of human MDA-MB-231 cells after 72 hrs by MTS assay; format: functional, cell-based; conditions: MDA-MB-231, 72 h; procedure, shortened: as §2
[8] = molecular target: T3, Glutaminase liver isoform, mitochondrial (Homo sapiens) (UniProt Q9UI32); assay: Inhibition of human GLS2 in GLS1 deficient human Aspc-1 cells assessed as decrease in cellular glutamate production after 4 hrs by amplex red glutamic acid assay
T3 sequence (whole entry): T1 sequence (Q9UI32 whole entry)
Procedure, shortened: (§3)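 GLS-knockout AsPC-1 cells made with GLS-KO ZFN mRNA, single-cell cloned, and grown in glutamine-free RPMI 1640 with 10% FBS. Cells seeded at 30 000/well and grown 24 h at 37 °C. Treated 4 h with 1% DMSO vehicle or 3.13−100 μM inhibitor, washed with PBS, and lysed in NP-40 buffer (4 °C, 20 min). Lysate glutamate measured by Amplex Red. Three independent experiments in duplicate.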

[9] = molecular target: T3, Glutaminase liver isoform, mitochondrial (Homo sapiens); assay: Inhibition of human GLS2 in GLS1 deficient human Aspc-1 cells assessed as decrease in cellular glutamate production at 3.13 to 100 uM after 4 hrs by amplex red glutamic acid assay; procedure, shortened: as §3
[10] = Inhibition of recombinant human His-tagged KGA S384A mutant expressed in Escherichia coli BL21(DE3)pLysS using glutamine substrate preincubated for 10 mins followed by substrate addition measured after 60 mins
[11] = Inhibition of recombinant human His-tagged KGA R387A mutant expressed in Escherichia coli BL21(DE3)pLysS using glutamine substrate preincubated for 10 mins followed by substrate addition measured after 60 mins
[12] = Inhibition of recombinant human His-tagged KGA R387L mutant expressed in Escherichia coli BL21(DE3)pLysS using glutamine substrate preincubated for 10 mins followed by substrate addition measured after 60 mins
[13] = Inhibition of recombinant human His-tagged KGA K507A mutant expressed in Escherichia coli BL21(DE3)pLysS using glutamine substrate preincubated for 10 mins followed by substrate addition measured after 60 mins
Homo sapiens [14] = species: Homo sapiens; assay: Selectivity ratio of IC50 for recombinant human His-tagged KGA S384A mutant expressed in Escherichia coli BL21(DE3)pLysS to IC50 for human His-tagged KGA (L123 to L669 residues) expressed in Escherichia coli BL21(DE3)pLysS
Homo sapiens [15] = species: Homo sapiens; assay: Selectivity ratio of IC50 for recombinant human His-tagged KGA R387A mutant expressed in Escherichia coli BL21(DE3)pLysS to IC50 for human His-tagged KGA (L123 to L669 residues) expressed in Escherichia coli BL21(DE3)pLysS
Homo sapiens [16] = species: Homo sapiens; assay: Selectivity ratio of IC50 for recombinant human His-tagged KGA R387L mutant expressed in Escherichia coli BL21(DE3)pLysS to IC50 for human His-tagged KGA (L123 to L669 residues) expressed in Escherichia coli BL21(DE3)pLysS
Homo sapiens [17] = species: Homo sapiens; assay: Selectivity ratio of IC50 for recombinant human His-tagged KGA K507A mutant expressed in Escherichia coli BL21(DE3)pLysS to IC50 for human His-tagged KGA (L123 to L669 residues) expressed in Escherichia coli BL21(DE3)pLysS
[18] = molecular target: Glutaminase 1/2 (Homo sapiens) (UniProt O94925+Q9UI32); conditions: 3.13 to 100 uM

IC50 [2] | IC50 [3] | IC50 [4] | Ratio IC50 (Homo sapiens [5]) | IC50 (ASPC1 [7]) | IC50 (MDA-MB-231) | inhibition [8] | inhibition [9] | IC50 [10] | IC50 [11] | IC50 [12] | IC50 [13] | Ratio IC50 (Homo sapiens [14]) | Ratio IC50 (Homo sapiens [15]) | Ratio IC50 (Homo sapiens [16]) | Ratio IC50 (Homo sapiens [17]) | inhibition [18] | Compound | inhibition at 2 µM (ASPC1 [1]) | inhibition at 10 µM (ASPC1 [6])
1720 nM | 54 nM | 391 nM | 32 | 24800 nM | 26300 nM | – | – | – | – | – | – | – | – | – | – | – | CCc1cc(-c2ccc(-n3c(-c4cccs4)cc(/C=C4\SC(=O)NC4=O)c3-c3cccs3)cc2)ccc1/C=C1\SC(=O)NC1=O | 44% | 89%
2140 nM | 243 nM | 355 nM | 8.8 | – | – | – | – | – | – | – | – | – | – | – | – | – | COc1cc(-n2c(C)cc(/C=C3\SC(=O)NC3=O)c2C)ccc1-c1ccc(/C=C2\SC(=O)NC2=O)cc1 | – | –
1030 nM | 39 nM | 87 nM | 26 | 12500 nM | 15300 nM | – | – | – | – | – | – | – | – | – | – | – | CCc1cc(-c2ccc(-n3c(C)cc(/C=C4\SC(=O)NC4=O)c3C)cc2)ccc1/C=C1\SC(=O)NC1=O | 28% | 59%
11800 nM | 4900 nM | 8760 nM | 2.4 | – | – | – | – | – | – | – | – | – | – | – | – | – | O=C1NC(=O)/C(=C/c2cc(-c3ccccc3)n(-c3ccc(Br)cc3)c2-c2ccccc2)S1 | – | –
> 100000 nM | 3100 nM | 5370 nM | > 32 | – | – | – | – | – | – | – | – | – | – | – | – | – | Cc1cc(/C=C2\SC(=O)NC2=O)c(C)n1-c1ccc(Br)cc1 | – | –
1240 nM | 56 nM | 217 nM | 22 | 8800 nM | 8200 nM | – | – | – | – | – | – | – | – | – | – | – | CCc1cc(-c2ccc(-n3c(-c4ccccc4)cc(/C=C4\SC(=O)NC4=O)c3-c3ccccc3)cc2)ccc1/C=C1\SC(=O)NC1=O | 51% | 91%
787 nM | 48 nM | 148 nM | 16 | 12000 nM | 8900 nM | – | – | – | – | – | – | – | – | – | – | – | COc1cc(-n2c(-c3ccccc3)cc(/C=C3\SC(=O)NC3=O)c2-c2ccccc2)ccc1-c1ccc(/C=C2\SC(=O)NC2=O)cc1 | 90% | 95%
5720 nM | 247 nM | 760 nM | 23 | – | – | – | – | – | – | – | – | – | – | – | – | – | Cc1cc(/C=C2\SC(=O)NC2=O)c(C)n1-c1ccc(-c2ccc(/C=C3\SC(=O)NC3=O)cc2)c(O)c1 | – | –
269 nM | 35 nM | 53 nM | 7.7 | 11900 nM | 10600 nM | – | – | – | – | – | – | – | – | – | – | – | COc1cc(-n2c(-c3cccs3)cc(/C=C3\SC(=O)NC3=O)c2-c2cccs2)ccc1-c1ccc(/C=C2\SC(=O)NC2=O)cc1 | 89% | 95%
3780 nM | 754 nM | 1270 nM | 5 | – | – | – | – | – | – | – | – | – | – | – | – | – | O=C1NC(=O)/C(=C/c2cc(-c3cccs3)n(-c3ccc(Br)cc3)c2-c2cccs2)S1 | – | –
1190 nM | 59 nM | 92 nM | 20 | – | – | – | – | – | – | – | – | – | – | – | – | – | CCc1cc(-c2ccc(-n3c(C)cc(/C=C4\SC(=O)NC4=O)c3C)cc2C#N)ccc1/C=C1\SC(=O)NC1=O | – | –
1190 nM | 66 nM | 177 nM | 18 | – | – | – | – | – | – | – | – | – | – | – | – | – | CCc1cc(-c2ccc(-n3c(C)cc(/C=C4\SC(=O)NC4=O)c3C)cc2OC)ccc1/C=C1\SC(=O)NC1=O | – | –
261 nM | 45 nM | 151 nM | 5.8 | 10000 nM | 13400 nM | Dose-dependent effect | Active | 78 nM | 8880 nM | 603 nM | 187 nM | 1.7 | 197 | 13.4 | 4.2 | Active | O=C1NC(=O)/C(=C/c2ccc(-c3ccc(-n4c(-c5ccccc5)cc(/C=C5\SC(=O)NC5=O)c4-c4ccccc4)cc3)cc2)S1 | 79% | 94%

From ChEMBL document CHEMBL4011632, “Design, Synthesis, and Evaluation of Thiazolidine-2,4-dione Derivatives as a Novel Class of Glutaminase Inhibitors” (J Med Chem, 2017)
